Measured values reported in ChEMBL document CHEMBL4261628, “1H-pyrrolo[2,3-b]pyridine: A new scaffold for human neutrophil elastase (HNE) inhibitors” (Bioorg Med Chem, 2018).
Calls of active or inactive are those of the source. The rule behind the calls is not given here.

Target: T1, Neutrophil elastase (Homo sapiens) (UniProt P08246)
T1 sequence (whole entry): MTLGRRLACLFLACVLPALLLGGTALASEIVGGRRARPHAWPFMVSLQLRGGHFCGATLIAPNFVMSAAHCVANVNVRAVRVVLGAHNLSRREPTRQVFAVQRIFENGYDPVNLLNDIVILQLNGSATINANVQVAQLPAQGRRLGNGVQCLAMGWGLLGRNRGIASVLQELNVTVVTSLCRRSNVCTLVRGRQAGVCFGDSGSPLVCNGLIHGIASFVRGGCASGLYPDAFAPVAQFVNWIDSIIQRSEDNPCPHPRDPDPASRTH
Assay: Inhibition of human neutrophil elastase at 50 uM using N-methylsuccinyl-Ala-Ala-Pro-Val-7-amino-4-methylcoumarin as substrate measured every 30 secs for 10 mins by fluorescence assay
Method in brief: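 HNE (20 mU/mL) in 200 mM Tris-HCl pH 7.5 with 0.01% BSA and 0.05% Tween-20. Compound from 5 mM DMSO stock, 1% DMSO final, tested up to 50 µM. Reaction started with 25 µM final substrate. Fluorescence read at ex 355/em 460 nm, 25 °C. No inhibition at 50 µM is reported as N.A.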
In the case of `Cn1cc(C(=O)Nc2ccccc2)c2cccnc21`, the inhibition was “inactive”.
For `CCOC(=O)c1cn(CC(=O)Nc2ccccc2)c2ncccc12`, the inhibition was “inactive”.
With `Cc1cccc(C(=O)n2ccc3cccnc32)c1` the inhibition was “inactive”.
With `N#Cc1cn(CC(=O)Nc2ccccc2)c2ncccc12` the inhibition was “inactive”.
For `Cc1cccc(C(=O)n2cc(-c3ccsc3)c3cccnc32)c1`, the inhibition was “inactive”.

System: not listed separately
Assay: Half life in 0.05 M phosphate buffer of pH 7.3 at 25 degC by spectrophotometric analysis
Assay type: physicochemical
For `CCOC(=O)c1cn(C(=O)c2cccc(C)c2)c2ncccc12`, the half-life was 210 min.
In the case of `Cc1cccc(C(=O)n2cc(C(=O)Nc3ccccc3)c3cccnc32)c1`, the half-life was 204 min.
Compound `N#Cc1cn(C(=O)C2CC2)c2ncccc12` has a half-life of 408 min.
Work on `Cc1cccc(C(=O)n2cc(C#N)c3cccnc32)c1` yielded a half-life of 114 min.
Work on `Cc1ccc(C(=O)n2cc(C#N)c3cccnc32)cc1` yielded a half-life of 156 min.
Work on `CCCCC(=O)n1cc(C#N)c2cccnc21` yielded a half-life of 114 min.
In the case of `CCOC(=O)c1cn(C(=O)C2CC2)c2ncccc12`, the half-life was 864 min.
In the case of `CCOC(=O)c1cn(C(=O)c2ccc(C)cc2)c2ncccc12`, the half-life was 258 min.
`Cc1cccc(C(=O)n2cc(-c3nc(C)no3)c3cccnc32)c1` gave a half-life of 144 min.
In the case of `Cc1cccc(C(=O)n2cc([N+](=O)[O-])c3cccnc32)c1`, the half-life was 24 min.
